Data as given in ChEMBL document CHEMBL1121860, “Characterization of alpha-adrenoceptor populations. Quantitative relationships between cardiovascular effects initiated at central and peripheral alpha-adrenoceptors” (J Med Chem, 1981).

Experiments:
[1] = Partition coefficient (logD7.4); format: physicochemical; conditions: octanol/water, pH 7.4
Method in brief: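 Octanol against 0.1 M phosphate buffer at pH 7.4 and 37 °C. Drug at about 10^-4 M in octanol-saturated buffer was shaken for 1 h with buffer-saturated octanol, then left standing 6 h. Buffer-phase drug was measured by UV at λmax before and after partitioning, with GLC or potentiometric titration used for some compounds. Apparent P' is the mean of six partition experiments.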

[2] = target: T1, Adrenergic receptor alpha (Rattus norvegicus) (UniProt P15823+P23944+P43140+P22086+P19328+P22909); experiment: Central hypotensive activity in anesthetized normotensive rats.; format: functional
Method in brief: (§1)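 Male normotensive Wistar rats (190-220 g), pentobarbitone sodium 75 mg/kg ip, ventilated, ~37 °C; iv jugular dosing, one single dose per rat, randomized; carotid arterial pressure after ≥20 min equilibration with heparin; rats with MAP <100 or >150 mmHg excluded. Maximal MAP fall as % of preinjection; pC25 = log reciprocal dose (μmol/kg) for 25% fall, from log dose-response curves; points mean of 5-6 experiments.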

[3] = target: T1, Adrenergic receptor alpha (Rattus norvegicus); experiment: Peripheral hypertensive activity in pithed normotensive rats.; format: functional
Method in brief: (§2)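 Normotensive rats under hexobarbitone sodium 150 mg/kg ip, pithed via orbit, ventilated, ~37 °C, heparinized; after 20 min equilibration, single iv jugular doses in random order, 3-4 per rat with recovery between; carotid MAP rise (mmHg). pC60 = log reciprocal dose (μmol/kg) raising MAP by 60 mmHg, from log dose-response curves; points mean of 5-6 experiments.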

[4] = target: T1, Adrenergic receptor alpha (Rattus norvegicus); experiment: Tested for central hypotensive activity in anesthetized normotensive rats at alpha adrenoceptor expressed as 25% decrease in mean arterial pressure; method in brief: as §1
[5] = target: T1, Adrenergic receptor alpha (Rattus norvegicus); experiment: Tested for peripheral hypertensive activity in pithed normotensive rats at alpha adrenoceptor expressed as increase in mean arterial pressure by 60 mmHg; method in brief: as §2

`CC(Oc1c(Cl)cccc1Cl)C1=NCCN1` (stereo not given) [LOFEXIDINE] gave a logD [1] of 0.73, a pC25 [2] of 2.09 and a pC60 [3] of 1.99.
In the case of `Clc1cccc(Cl)c1CC1=NCCN1`, the logD [1] is reported as -0.53, the pC25 [2] is reported as 0.68 and the pC60 [3] is reported as 1.17.
`C=CCN1CCc2nc(N)sc2CC1` [TALIPEXOLE] showed a logD [1] of 1.09, a pC25 [2] of 1.43 and a pC60 [3] of 0.69.
For `Clc1cccc(Cl)c1SC1=NCCN1`, the logD [1] was 1.36, the pC25 [2] was 0.88 and the pC60 [3] was 1.24.
For `FC(F)(F)c1cc(Br)cc(Br)c1NC1=NCCN1`, the logD [1] was 2.8 and the pC60 [3] was -0.26.
In the case of `Clc1cccc(Cl)c1NC1=NCCCN1`, the pC60 [3] is reported as -0.79.
Molecule `Clc1cccc(Cl)c1/C=N/NC1=NCCN1` has a logD [1] of 2.12, a pC25 [2] of 0.63 and a pC60 [3] of 0.23.
Work on `Clc1cccc(Cl)c1N=C1NCCN1` [CLONIDINE] yielded a logD [1] of 0.85.
`Brc1cc(Br)c(N=C2NCCN2)c(Br)c1` gave a logD [1] of 2.51 and a pC60 [3] of 0.65.
`Cc1cc(C(C)(C)C)cc(C)c1CC1=NCCN1` [XYLOMETAZOLINE] showed a logD [1] of 0.4, a pC25 [2] of 0.26 and a pC60 [3] of 1.12.
`Clc1cccc(Cl)c1NC1=NCCN1` gave a pC25 [2] of 2.04 and a pC60 [3] of 1.78.
`CCN1CCc2nc(N)oc2CC1` [AZEPEXOLE] showed a logD [1] of 0.05, a pC25 [2] of -0.14 and a pC60 [3] of -0.41.
Molecule `Brc1c(NC2=NCCN2)ccc2nccnc12` [BRIMONIDINE] has a logD [1] of 0.31, a pC25 [2] of 1.55 and a pC60 [3] of 1.56.
With `Cc1cccc(C)c1N=C1NCCCS1` [XYLAZINE] the logD [1] was 1.34.
Work on `Cc1cccc(C)c1/N=C1/NCCO1` yielded a logD [1] of 1.28, a pC25 [4] of 1.96 and a pC60 [5] of 1.51.
With `Cc1csc(Cl)c1NC1=NCCN1` [TIAMENIDINE] the logD [1] was -0.17, the pC25 [2] was 0.69 and the pC60 [3] was 1.2.
`Clc1cc(Br)cc(Cl)c1N=C1NCCN1` showed a logD [1] of 2.31, a pC25 [2] of 0.84 and a pC60 [3] of 1.22.
Work on `CC[C@H]1CCC[C@@H](C)[C@@H]1NC1=NCCO1` yielded a logD [1] of 1.39, a pC25 [4] of 2.32 and a pC60 [5] of 2.11.
With `Clc1cccc(Cl)c1C1=CN2CCN=C2S1` the logD [1] was 2.02, the pC25 [2] was 2.77 and the pC60 [3] was 2.4.
`c1cc2c(c(NC3=NCCN3)c1)CCCC2` [TRAMAZOLINE] gave a logD [1] of -0.62, a pC25 [2] of 0.55 and a pC60 [3] of 1.8.
With `Cc1cccc(C)c1NC1=NCCCS1` the pC25 [2] was 0.62 and the pC60 [3] was -0.02.
With `c1ccc2c(CC3=NCCN3)cccc2c1` [NAPHAZOLINE] the logD [1] was -0.52, the pC25 [2] was 0.95 and the pC60 [3] was 1.83.
Molecule `Clc1cccc(Cl)c1N=C1NCCCN1` has a logD [1] of -0.34.
With `c1ccc2c(c1)CCCC2C1=NCCN1` (stereo not given) [TETRAHYDROZOLINE] the logD [1] was -0.9, the pC25 [2] was -0.16 and the pC60 [3] was 0.9.
